System: A549
Assay: Antitumor activity against human A549 cells xenografted in Balb/c mouse assessed as tumor growth inhibition at 30 mg/kg, ip treated once in 2 days for 10 days relative to control
Format: functional
Conditions: read-out: TGI
Procedure, shortened: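 Male BALB/c nude mice, 5 weeks old, 18−20 g. Right flank injected sc with 0.1 mL of 1 × 10⁷ cells/mL log-phase A549 in FBS-free DMEM. At ~100 mm³, randomised into groups of 5 and dosed ip every 2 days; vehicle controls got equal volume. Tumour volume (0.5 × length × width²) and body weight recorded every 2 days.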

**Q.** With `COc1ccc(/C=C\c2cc(OC)c(OC)c(OC)c2)cc1OP(=O)(O)O` [FOSBRETABULIN] as the molecule, how does the inhibition in vivo at 30 mg/kg read?
**A.** Its inhibition in vivo at 30 mg/kg is 56.6%.

Reference: ChEMBL document CHEMBL4020840, “Synthesis and Biological Evaluation of Selenium-Containing 4-Anilinoquinazoline Derivatives as Novel Antimitotic Agents” (J Med Chem, 2018)
